Key:
RbAp48 [1] = conditions: RbAp48 expressed in a reticulocyte lysate; cited from earlier work
[2] = tested on: RbAp48 mutants (E126A/E179A; E231A/D248A/N277A/E319A); experiment: Pulldown of in vitro translated 35S-labeled mutant RbAp48 by biotinylated FOG-1-; format: binding
In short: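 ³⁵S-labeled RbAp48 mutants made by coupled in vitro transcription/translation in rabbit reticulocyte lysate. About 10 μg biotinylated FOG-1-(1–15) on high-capacity streptavidin beads, in Tris pH 7.4, 300 mm NaCl, 0.5% IGEPAL and EDTA-free protease inhibitor. Lysate (15 μl, plus 45 μl ³⁵S-MTA-1 where stated) with 250 μl beads, 1 h, 4 °C. Bare-bead control; 10% input. Five washes; SDS-PAGE and autoradiography.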

RbAp48 [3] = experiment: Binding of MBD3 N-terminal peptide to RbAp48; conditions: data not shown

FOG-1-(1–15): chemically synthesized peptide, the 15 N-terminal amino acids of FOG-1
interaction with RbAp48 in GST pulldown assays (RbAp48 [1]): can interact
pulldown of E126A/E179A mutant RbAp48 in the presence of MTA-1 ([2]; 45 μl lysate with 35S-labeled MTA-1 added, Fig. 5B lane 10): could be recruited

MERKRWECPALPQGW [N-terminal peptide derived from MBD3]
binding to RbAp48 (RbAp48 [3]): does not bind measurably

biotinylated FOG-1-(1–15): FOG-1-(1–15) peptide bearing an N-terminal biotin tag, immobilized on streptavidin
pulldown of quadruple-point mutant RbAp48 (Glu-231, Asp-248, Asn-277, Glu-319) ([2]; biotinylated peptide on streptavidin beads, Fig. 5A): disrupts binding

Reference: article PMC3020727 (The Journal of Biological Chemistry, 2010)
